Test results reported in ChEMBL document CHEMBL3046428, “Isolation, characterization and antifungal activity of major constituents of the Himalayan lichen Parmelia reticulata Tayl” (2011).
≈ marks a conversion by molar mass, not a printed value.

Key:
Format in all cases: functional
[1] = system: Macrophomina phaseolina; test: Antifungal activity against Rhizoctonia bataticola assessed as growth inhibition at 7.25 ug/ml by poisoned food technique
Procedure, shortened: (§1)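 Poisoned-food assay on potato dextrose agar: test material is dissolved and diluted in acetone and mixed into the medium before pouring, with an acetone-only control. A 5 mm mycelial disk is cut from the growing edge of a 2-week-old colony and placed inoculum-down at the plate centre. Plates are incubated at 28 °C until control growth is nearly complete. Colony diameter is measured, and % inhibition = (C−T)/C×100. Four replicates give the mean.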

[2] = system: Macrophomina phaseolina; test: Antifungal activity against Rhizoctonia bataticola assessed as growth inhibition by poisoned food technique; conditions: read-out: ED50 (the source's name)
Procedure, shortened: (§2)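 ED50 from poisoned-food growth inhibition on PDA at 250, 125 and 62.5 μg/mL in medium, with an acetone control. Plates were inoculated with a 5 mm mycelial disc, incubated at 28 °C, and colony diameter was measured in quadruplicate. Percent inhibition was corrected by Abbott's formula, using a correction factor from the 9 cm dish diameter, and ED50 (μg/mL) was derived by probit analysis.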

[3] = system: Pythium aphanidermatum; test: Antifungal activity against Pythium aphanidermatum assessed as growth inhibition at 7.25 ug/ml by poisoned food technique; procedure, shortened: as §1
[4] = system: Globisporangium debaryanum; test: Antifungal activity against Pythium debaryanum assessed as growth inhibition at 7.25 ug/ml by poisoned food technique; procedure, shortened: as §1
[5] = system: Rhizoctonia solani; test: Antifungal activity against Rhizoctonia solani assessed as growth inhibition by poisoned food technique; conditions: read-out: ED50 (the source's name); procedure, shortened: as §2
[6] = system: Fusarium udum; test: Antifungal activity against Fusarium udum assessed as growth inhibition at 15.50 ug/ml by poisoned food technique; procedure, shortened: as §1
[7] = system: Fusarium udum; test: Antifungal activity against Fusarium udum assessed as growth inhibition by poisoned food technique; conditions: read-out: ED50 (the source's name); procedure, shortened: as §2
[8] = system: Pythium aphanidermatum; test: Antifungal activity against Pythium aphanidermatum assessed as growth inhibition at 15.50 ug/ml by poisoned food technique; procedure, shortened: as §1
[9] = system: Athelia rolfsii; test: Antifungal activity against Athelia rolfsii assessed as growth inhibition at 15.50 ug/ml by poisoned food technique; conditions: Agroathelia rolfsii; procedure, shortened: as §1
[10] = system: Rhizoctonia solani; test: Antifungal activity against Rhizoctonia solani assessed as growth inhibition at 15.50 ug/ml by poisoned food technique; procedure, shortened: as §1
[11] = system: Rhizoctonia solani; test: Antifungal activity against Rhizoctonia solani assessed as growth inhibition at 31 ug/ml by poisoned food technique; procedure, shortened: as §1
[12] = system: Pythium aphanidermatum; test: Antifungal activity against Pythium aphanidermatum assessed as growth inhibition by poisoned food technique; conditions: read-out: ED50 (the source's name); procedure, shortened: as §2
[13] = system: Fusarium udum; test: Antifungal activity against Fusarium udum assessed as growth inhibition at 31 ug/ml by poisoned food technique; procedure, shortened: as §1
[14] = system: Fusarium udum; test: Antifungal activity against Fusarium udum assessed as growth inhibition at 7.25 ug/ml by poisoned food technique; procedure, shortened: as §1
[15] = system: Rhizoctonia solani; test: Antifungal activity against Rhizoctonia solani assessed as growth inhibition at 7.25 ug/ml by poisoned food technique; procedure, shortened: as §1
[16] = system: Macrophomina phaseolina; test: Antifungal activity against Rhizoctonia bataticola assessed as growth inhibition at 15.50 ug/ml by poisoned food technique; procedure, shortened: as §1
[17] = system: Macrophomina phaseolina; test: Antifungal activity against Rhizoctonia bataticola assessed as growth inhibition at 31 ug/ml by poisoned food technique; procedure, shortened: as §1
[18] = system: Pythium aphanidermatum; test: Antifungal activity against Pythium aphanidermatum assessed as growth inhibition at 31 ug/ml by poisoned food technique; procedure, shortened: as §1
[19] = system: Athelia rolfsii; test: Antifungal activity against Athelia rolfsii assessed as growth inhibition by poisoned food technique; conditions: Agroathelia rolfsii; read-out: ED50 (the source's name); procedure, shortened: as §2
[20] = system: Globisporangium debaryanum; test: Antifungal activity against Pythium debaryanum assessed as growth inhibition at 31 ug/ml by poisoned food technique; procedure, shortened: as §1
[21] = system: Athelia rolfsii; test: Antifungal activity against Athelia rolfsii assessed as growth inhibition at 7.25 ug/ml by poisoned food technique; conditions: Agroathelia rolfsii; procedure, shortened: as §1
[22] = system: Globisporangium debaryanum; test: Antifungal activity against Pythium debaryanum assessed as growth inhibition at 15.50 ug/ml by poisoned food technique; procedure, shortened: as §1
[23] = system: Globisporangium debaryanum; test: Antifungal activity against Pythium debaryanum assessed as growth inhibition by poisoned food technique; conditions: read-out: ED50 (the source's name); procedure, shortened: as §2
[24] = system: Athelia rolfsii; test: Antifungal activity against Athelia rolfsii assessed as growth inhibition at 31 ug/ml by poisoned food technique; conditions: Agroathelia rolfsii; procedure, shortened: as §1
[25] = system: Globisporangium debaryanum; test: Antifungal activity against Pythium debaryanum assessed as growth inhibition at 250 ug/ml by poisoned food technique
Procedure, shortened: (§3)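 Poisoned-food assay on PDA. Test material was diluted in acetone and mixed into molten medium at final 250, 125 or 62.5 μg/mL, with 1 mL acetone as control. Plates received a 5 mm mycelial disc from the front of a 2-week-old colony and were incubated at 28 °C until control growth was nearly complete. Colony diameter was measured, giving %I = (C−T)/C×100. Mean ± SD of four replicates.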

[26] = system: Athelia rolfsii; test: Antifungal activity against Athelia rolfsii assessed as growth inhibition at 125 ug/ml by poisoned food technique; conditions: Agroathelia rolfsii; procedure, shortened: as §3
[27] = system: Pythium aphanidermatum; test: Antifungal activity against Pythium aphanidermatum assessed as growth inhibition at 62.5 ug/ml by poisoned food technique; procedure, shortened: as §3
[28] = system: Fusarium udum; test: Antifungal activity against Fusarium udum assessed as growth inhibition at 125 ug/ml by poisoned food technique; procedure, shortened: as §3
[29] = system: Rhizoctonia solani; test: Antifungal activity against Rhizoctonia solani assessed as growth inhibition at 250 ug/ml by poisoned food technique; procedure, shortened: as §3
[30] = system: Fusarium udum; test: Antifungal activity against Fusarium udum assessed as growth inhibition at 250 ug/ml by poisoned food technique; procedure, shortened: as §3
[31] = system: Athelia rolfsii; test: Antifungal activity against Athelia rolfsii assessed as growth inhibition at 250 ug/ml by poisoned food technique; conditions: Agroathelia rolfsii; procedure, shortened: as §3
[32] = system: Pythium aphanidermatum; test: Antifungal activity against Pythium aphanidermatum assessed as growth inhibition at 125 ug/ml by poisoned food technique; procedure, shortened: as §3
[33] = system: Fusarium udum; test: Antifungal activity against Fusarium udum assessed as growth inhibition at 62.5 ug/ml by poisoned food technique; procedure, shortened: as §3
[34] = system: Macrophomina phaseolina; test: Antifungal activity against Rhizoctonia bataticola assessed as growth inhibition at 250 ug/ml by poisoned food technique; procedure, shortened: as §3
[35] = system: Globisporangium debaryanum; test: Antifungal activity against Pythium debaryanum assessed as growth inhibition at 125 ug/ml by poisoned food technique; procedure, shortened: as §3
[36] = system: Macrophomina phaseolina; test: Antifungal activity against Rhizoctonia bataticola assessed as growth inhibition at 125 ug/ml by poisoned food technique; procedure, shortened: as §3
[37] = system: Pythium aphanidermatum; test: Antifungal activity against Pythium aphanidermatum assessed as growth inhibition at 250 ug/ml by poisoned food technique; procedure, shortened: as §3
[38] = system: Rhizoctonia solani; test: Antifungal activity against Rhizoctonia solani assessed as growth inhibition at 62.5 ug/ml by poisoned food technique; procedure, shortened: as §3
[39] = system: Athelia rolfsii; test: Antifungal activity against Athelia rolfsii assessed as growth inhibition at 62.5 ug/ml by poisoned food technique; conditions: Agroathelia rolfsii; procedure, shortened: as §3
[40] = system: Rhizoctonia solani; test: Antifungal activity against Rhizoctonia solani assessed as growth inhibition at 125 ug/ml by poisoned food technique; procedure, shortened: as §3
[41] = system: Macrophomina phaseolina; test: Antifungal activity against Rhizoctonia bataticola assessed as growth inhibition at 62.5 ug/ml by poisoned food technique; procedure, shortened: as §3
[42] = system: Globisporangium debaryanum; test: Antifungal activity against Pythium debaryanum assessed as growth inhibition at 62.5 ug/ml by poisoned food technique; procedure, shortened: as §3

Q: With `CCCCC(O)(Cn1cncn1)c1ccc(Cl)cc1Cl` (stereo not drawn) [HEXACONAZOLE] as the compound, how does the inhibition at 7.25 µg/mL [1] read?
A: Its inhibition at 7.25 µg/mL is 60.1%.

Q: And the EC50 [2]?
A: Its EC50 is 4.4 µg/mL (≈ 14 µM).

Q: What about the inhibition at 7.25 µg/mL [3] of the same compound?
A: The inhibition at 7.25 µg/mL was 14.1%.

Q: And the inhibition at 7.25 µg/mL [4]?
A: Its inhibition at 7.25 µg/mL is 11.1%.

Q: What about the EC50 [5] of the same compound?
A: The EC50 was 18.3 µg/mL (≈ 58.2 µM).

Q: And the inhibition at 15.5 µg/mL [6]?
A: Its inhibition at 15.5 µg/mL is 23.7%.

Q: What about the EC50 [7] of the same compound?
A: Its EC50 is 22 µg/mL (≈ 70 µM).

Q: And the inhibition at 15.5 µg/mL [8]?
A: Its inhibition at 15.5 µg/mL is 32.7%.

Q: What about the inhibition at 15.5 µg/mL [9] of the same compound?
A: Its inhibition at 15.5 µg/mL is 45.3%.

Q: And the inhibition at 15.5 µg/mL [10]?
A: Its inhibition at 15.5 µg/mL is 38.2%.

Q: And the inhibition at 31 µg/mL [11]?
A: The inhibition at 31 µg/mL was 72.6%.

Q: What about the EC50 [12] of the same compound?
A: Its EC50 is 22.1 µg/mL (≈ 70.2 µM).

Q: And the inhibition at 31 µg/mL [13]?
A: The inhibition at 31 µg/mL was 70%.

Q: And the inhibition at 7.25 µg/mL [14]?
A: The inhibition at 7.25 µg/mL was 18.6%.

Q: What about the inhibition at 7.25 µg/mL [15] of the same compound?
A: The inhibition at 7.25 µg/mL was 20.6%.

Q: What about the inhibition at 15.5 µg/mL [16] of the same compound?
A: Its inhibition at 15.5 µg/mL is 73.2%.

Q: What about the inhibition at 31 µg/mL [17] of the same compound?
A: Its inhibition at 31 µg/mL is 87%.

Q: And the inhibition at 31 µg/mL [18]?
A: The inhibition at 31 µg/mL was 65.3%.

Q: And the EC50 [19]?
A: Its EC50 is 13.4 µg/mL (≈ 42.7 µM).

Q: What about the inhibition at 31 µg/mL [20] of the same compound?
A: Its inhibition at 31 µg/mL is 59.2%.

Q: What about the inhibition at 7.25 µg/mL [21] of the same compound?
A: Its inhibition at 7.25 µg/mL is 28.2%.

Q: And the inhibition at 15.5 µg/mL [22]?
A: Its inhibition at 15.5 µg/mL is 26.3%.

Q: And the EC50 [23]?
A: Its EC50 is 25.9 µg/mL (≈ 82.5 µM).

Q: What about the inhibition at 31 µg/mL [24] of the same compound?
A: The inhibition at 31 µg/mL was 90.7%.

Q: With `COc1cc(C)c(C(=O)O)c(O)c1C` as the compound, how does the inhibition at 250 µg/mL [25] read?
A: Its inhibition at 250 µg/mL is 83.8%.

Q: And the EC50 [2]?
A: The EC50 was 74.5 µg/mL (≈ 380 µM).

Q: And the inhibition at 125 µg/mL [26]?
A: The inhibition at 125 µg/mL was 44.3%.

Q: And the inhibition at 62.5 µg/mL [27]?
A: The inhibition at 62.5 µg/mL was 28.4%.

Q: And the EC50 [5]?
A: The EC50 was 50.6 µg/mL (≈ 258 µM).

Q: What about the inhibition at 125 µg/mL [28] of the same compound?
A: The inhibition at 125 µg/mL was 46.5%.

Q: And the EC50 [7]?
A: The EC50 was 106 µg/mL (≈ 541 µM).

Q: What about the inhibition at 250 µg/mL [29] of the same compound?
A: The inhibition at 250 µg/mL was 82%.

Q: What about the inhibition at 250 µg/mL [30] of the same compound?
A: The inhibition at 250 µg/mL was 58%.

Q: And the inhibition at 250 µg/mL [31]?
A: The inhibition at 250 µg/mL was 53%.

Q: And the inhibition at 125 µg/mL [32]?
A: Its inhibition at 125 µg/mL is 67.7%.

Q: And the inhibition at 62.5 µg/mL [33]?
A: Its inhibition at 62.5 µg/mL is 23.7%.

Q: What about the inhibition at 250 µg/mL [34] of the same compound?
A: Its inhibition at 250 µg/mL is 68%.

Q: And the inhibition at 125 µg/mL [35]?
A: Its inhibition at 125 µg/mL is 61.4%.

Q: And the EC50 [12]?
A: Its EC50 is 71.1 µg/mL (≈ 362 µM).

Q: What about the inhibition at 125 µg/mL [36] of the same compound?
A: The inhibition at 125 µg/mL was 56.4%.

Q: And the inhibition at 250 µg/mL [37]?
A: Its inhibition at 250 µg/mL is 79.3%.

Q: What about the inhibition at 62.5 µg/mL [38] of the same compound?
A: Its inhibition at 62.5 µg/mL is 50%.

Q: What about the EC50 [19] of the same compound?
A: Its EC50 is 116 µg/mL (≈ 589 µM).

Q: What about the inhibition at 62.5 µg/mL [39] of the same compound?
A: Its inhibition at 62.5 µg/mL is 28.4%.

Q: And the inhibition at 125 µg/mL [40]?
A: Its inhibition at 125 µg/mL is 70.6%.

Q: And the inhibition at 62.5 µg/mL [41]?
A: The inhibition at 62.5 µg/mL was 39.4%.

Q: And the EC50 [23]?
A: Its EC50 is 73.8 µg/mL (≈ 376 µM).

Q: And the inhibition at 62.5 µg/mL [42]?
A: Its inhibition at 62.5 µg/mL is 33%.
